ChEMBL document CHEMBL5338772, “Stereochemical Control of Splice Modulation in FD-895 Analogues” (J Med Chem, 2023)
Active and inactive are the calls of the source. The calls are words filed in the database; no cut-off is given here.

Assays:
[1] = Cytotoxicity against human HCT-116 cells assessed as cell growth inhibition incubated for 72 hrs by MTS assay; assay type: toxicity, cell-based
In short: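 HCT-116 cells (ATCC; split every other day, no more than five generations, mycoplasma-tested) plated at 5 × 10³ cells/well in supplemented McCoy's 5a and grown 24 h at 37 °C, 5% CO₂. Compound added from DMSO (0.5% DMSO final) for 72 h. Cells washed with PBS, MTS reagent added for 2 h at 37 °C, A490 read against A690. GI₅₀ fitted from dose curves of 3 biological replicates.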

SF3A3 pre-mRNA [2] = experiment: Modulation of splicing in SF3A3 pre-mRNA in human HCT-116 cells assessed as intron 5 retention at 100 to 500 nM incubated for 24 hrs by qRT-PCR analysis; assay type: functional, cell-based; conditions: dose 100-500 nM
In short: (§1)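 HCT-116 cells in supplemented McCoy's 5a with 0.5% DMSO, treated 24 h at 100, 250 or 500 nM; untreated cells as control. Total RNA isolated, 1 µg DNase I-treated, reverse transcribed. qPCR on 5 ng cDNA with 2.5 µM each primer, 40 cycles of 95 °C 30 s, 55 °C 60 s, 72 °C 60 s. Splice-event primers for intron retention or exon skipping; SF2 primers measure total expression. 2^-CT method relative to GAPDH, untreated set at 1.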

HCT-116 [3] = experiment: Cytotoxicity against human HCT-116 cells assessed as reduction in cell viability at 500 nM incubated for 24 hrs by MTS assay; assay type: toxicity, cell-based; conditions: hct-116, 24 h, 0.5 µM
In short: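 HCT-116 cells plated at 5 × 10³ cells/well in supplemented McCoy's 5a and grown 24 h at 37 °C, 5% CO₂. Compound given at 500 nM, the top dose of the 24 h splicing series, in 0.5% DMSO for 24 h. Cells washed with PBS, MTS reagent added for 2 h at 37 °C, A490 read against A690.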

SF3B1 pre-mRNA [4] = experiment: Modulation of splicing in SF3B1 pre-mRNA in human HCT-116 cells assessed as intron 13 retention at 100 to 500 nM incubated for 24 hrs by qRT-PCR analysis; assay type: functional, cell-based; conditions: dose 100-500 nM
In short: (§2)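 HCT-116 cells in supplemented McCoy's 5a with 0.5% final DMSO were treated for 24 h at 100, 250 or 500 nM. Total RNA isolated and DNase-treated (1 µg). qPCR used 2.5 µM each primer on 5 ng cDNA, 40 cycles. Intron retention was computed by the 2^-CT method relative to GAPDH and expressed versus untreated cells set to 1.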

SF3B2 pre-mRNA [5] = experiment: Modulation of splicing in SF3B2 pre-mRNA in human HCT-116 cells assessed as intron 10 retention level at 8.6 uM incubated for 4 hrs by qRT-PCR analysis; assay type: functional, cell-based; conditions: filed as modulator
In short: as §2, with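 “5a, compound added from DMSO stock to a final” for “5a with”, “DMSO, 4” for “final DMSO were treated for 24”, “a single standardized concentration per analogue.” for “100, 250 or 500 nM.”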

DNAJB1 pre-mRNA [6] = experiment: Modulation of splicing in DNAJB1 pre-mRNA in human HCT-116 cells assessed as intron 2 retention level at 8.6 uM incubated for 4 hrs by qRT-PCR analysis; assay type: functional, cell-based; conditions: filed as modulator
HCT-116 [7] = experiment: Modulation of splicing in PLK-1 pre-mRNA in human HCT-116 cells assessed as effect on exon 3 inclusion at 8.6 uM incubated for 4 hrs by qRT-PCR analysis; assay type: functional, cell-based; conditions: filed as modulator
HCT-116 [8] = experiment: Modulation of splicing in MCL-1L pre-mRNA in human HCT-116 cells assessed as intron 5 retention at 100 to 500 nM incubated for 24 hrs by qRT-PCR analysis; assay type: functional, cell-based; conditions: dose 100-500 nM; in short: as §1
SF3A1 pre-mRNA [9] = experiment: Modulation of splicing in SF3A1 pre-mRNA in human HCT-116 cells assessed as intron 6 retention at 100 to 500 nM incubated for 24 hrs by qRT-PCR analysis; assay type: functional, cell-based; conditions: dose 100-500 nM; in short: as §1
SF3A1 pre-mRNA [10] = experiment: Modulation of splicing in SF3A1 pre-mRNA in human HCT-116 cells assessed as intron 6 retention level at 8.6 uM incubated for 4 hrs by qRT-PCR analysis; assay type: functional, cell-based; conditions: filed as modulator
DNAJB1 pre-mRNA [11] = experiment: Modulation of splicing in DNAJB1 pre-mRNA in human HCT-116 cells assessed as intron 2 retention at 100 to 500 nM incubated for 24 hrs by qRT-PCR analysis; assay type: functional, cell-based; conditions: dose 100-500 nM; in short: as §1
SF3B2 pre-mRNA [12] = experiment: Modulation of splicing in SF3B2 pre-mRNA in human HCT-116 cells assessed as intron 10 retention at 100 to 500 nM incubated for 24 hrs by qRT-PCR analysis; assay type: functional, cell-based; conditions: dose 100-500 nM; in short: as §2
HCT-116 [13] = experiment: Cytotoxicity against human HCT-116 cells assessed as reduction in cell viability at 8.6 uM incubated for 4 hrs by MTS assay; assay type: toxicity, cell-based; conditions: hct-116, 4 h
AURKA pre-mRNA [14] = experiment: Modulation of splicing in AURKA pre-mRNA in human HCT-116 cells assessed as effect on exon 4 skipping at 8.6 uM incubated for 4 hrs by qRT-PCR analysis; assay type: functional, cell-based; conditions: filed as modulator
SF3A3 pre-mRNA [15] = experiment: Modulation of splicing in SF3A3 pre-mRNA in human HCT-116 cells assessed as intron 5 retention level at 8.6 uM incubated for 4 hrs by qRT-PCR analysis; assay type: functional, cell-based; conditions: filed as modulator
In short: as §2, with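 “5a, compound added from DMSO stock to a final” for “5a with”, “DMSO, 4” for “final DMSO were treated for 24”, “a single standardized concentration per analogue.” for “100, 250 or 500 nM.”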

SF3B1 pre-mRNA [16] = experiment: Modulation of splicing in SF3B1 pre-mRNA in human HCT-116 cells assessed as intron 13 retention level at 8.6 uM incubated for 4 hrs by qRT-PCR analysis; assay type: functional, cell-based; conditions: filed as modulator
In short: as §2, with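 “5a, compound added from DMSO stock to a final” for “5a with”, “DMSO, 4” for “final DMSO were treated for 24”, “a single standardized concentration per analogue.” for “100, 250 or 500 nM.”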

SF3A3 pre-mRNA [17] = experiment: Modulation of splicing in SF3A3 pre-mRNA in human HCT-116 cells assessed as intron 5 retention level at 44 nM incubated for 4 hrs by qRT-PCR analysis; assay type: functional, cell-based; conditions: filed as modulator
AURKA pre-mRNA [18] = experiment: Modulation of splicing in AURKA pre-mRNA in human HCT-116 cells assessed as effect on exon 4 skipping at 44 nM incubated for 4 hrs by qRT-PCR analysis; assay type: functional, cell-based; conditions: filed as modulator
DNAJB1 pre-mRNA [19] = experiment: Modulation of splicing in DNAJB1 pre-mRNA in human HCT-116 cells assessed as intron 2 retention level at 44 nM incubated for 4 hrs by qRT-PCR analysis; assay type: functional, cell-based; conditions: filed as modulator
HCT-116 [20] = experiment: Cytotoxicity against human HCT-116 cells assessed as reduction in cell viability at 44 nM incubated for 4 hrs by MTS assay; assay type: toxicity, cell-based; conditions: hct-116, 4 h, 0.044 µM
SF3B1 pre-mRNA [21] = experiment: Modulation of splicing in SF3B1 pre-mRNA in human HCT-116 cells assessed as intron 13 retention level at 44 nM incubated for 4 hrs by qRT-PCR analysis; assay type: functional, cell-based; conditions: filed as modulator
In short: as §2, with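 “5a, compound added from DMSO stock to a final” for “5a with”, “DMSO, 4” for “final DMSO were treated for 24”, “a single standardized concentration per analogue.” for “100, 250 or 500 nM.”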

HCT-116 [22] = experiment: Modulation of splicing in PLK-1 pre-mRNA in human HCT-116 cells assessed as effect on exon 3 inclusion at 44 nM incubated for 4 hrs by qRT-PCR analysis; assay type: functional, cell-based; conditions: filed as modulator
SF3B2 pre-mRNA [23] = experiment: Modulation of splicing in SF3B2 pre-mRNA in human HCT-116 cells assessed as intron 10 retention level at 44 nM incubated for 4 hrs by qRT-PCR analysis; assay type: functional, cell-based; conditions: filed as modulator
In short: as §2, with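 “5a, compound added from DMSO stock to a final” for “5a with”, “DMSO, 4” for “final DMSO were treated for 24”, “a single standardized concentration per analogue.” for “100, 250 or 500 nM.”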

SF3A1 pre-mRNA [24] = experiment: Modulation of splicing in SF3A1 pre-mRNA in human HCT-116 cells assessed as intron 6 retention level at 44 nM incubated for 4 hrs by qRT-PCR analysis; assay type: functional, cell-based; conditions: filed as modulator

## CC[C@H](OC)[C@@H](C)[C@H]1O[C@@H]1[C@H](O)[C@H](C)/C=C/C=C(\C)[C@@H]1OC(=O)C[C@H](O)CC[C@@](C)(O)[C@@H](OC(C)=O)/C=C/[C@H]1C
[1]
  GI50 at 72 h: 41300 nM

## CC[C@H](OC)[C@@H](C)[C@H]1O[C@@H]1[C@H](O)[C@H](C)/C=C/C=C(\C)[C@H]1OC(=O)C[C@H](O)CC[C@@](C)(O)[C@H](OC(C)=O)/C=C/[C@@H]1C
SF3A3 pre-mRNA [2]
  Activity: inactive
[1]
  GI50 at 72 h: 588 nM
HCT-116 [3]
  Activity: Non-Toxic
SF3B1 pre-mRNA [4]
  Activity: inactive
SF3B2 pre-mRNA [5]
  Activity: > 3
DNAJB1 pre-mRNA [6]
  Activity: > 3
HCT-116 [7]
  Activity: Active
HCT-116 [8]
  Activity: inactive
SF3A1 pre-mRNA [9]
  Activity: inactive
SF3A1 pre-mRNA [10]
  Activity: > 3
DNAJB1 pre-mRNA [11]
  Activity: inactive
SF3B2 pre-mRNA [12]
  Activity: inactive
HCT-116 [13]
  Activity: Non-Toxic
AURKA pre-mRNA [14]
  Activity: Active
SF3A3 pre-mRNA [15]
  Activity: < 3
SF3B1 pre-mRNA [16]
  Activity: < 3

## CC[C@H](OC)[C@@H](C)[C@H]1O[C@@H]1[C@H](O)[C@H](C)/C=C/C=C(\C)[C@H]1OC(=O)C[C@@H](O)CC[C@@](C)(O)[C@@H](OC(C)=O)/C=C/[C@@H]1C
[1]
  GI50 at 72 h: 2.7 nM
SF3A3 pre-mRNA [17]
  Activity: < 3
AURKA pre-mRNA [18]
  Activity: Active
DNAJB1 pre-mRNA [19]
  Activity: > 3
HCT-116 [20]
  Activity: Non-Toxic
SF3B1 pre-mRNA [21]
  Activity: < 3
HCT-116 [22]
  Activity: Active
SF3B2 pre-mRNA [23]
  Activity: > 3
SF3A1 pre-mRNA [24]
  Activity: > 3
